Consider one compound from ChEMBL document CHEMBL1149444, “Discovery of imidazo[1,2-b][1,2,4]triazines as GABA(A) alpha2/3 subtype selective agonists for the treatment of anxiety” (J Med Chem, 2006).

Data set [1] has as its target T1, GABA-A receptor; alpha-3/beta-3/gamma-2 (Homo sapiens, UniProt P18507+P28472+P34903).
T1 sequence (P18507 whole entry): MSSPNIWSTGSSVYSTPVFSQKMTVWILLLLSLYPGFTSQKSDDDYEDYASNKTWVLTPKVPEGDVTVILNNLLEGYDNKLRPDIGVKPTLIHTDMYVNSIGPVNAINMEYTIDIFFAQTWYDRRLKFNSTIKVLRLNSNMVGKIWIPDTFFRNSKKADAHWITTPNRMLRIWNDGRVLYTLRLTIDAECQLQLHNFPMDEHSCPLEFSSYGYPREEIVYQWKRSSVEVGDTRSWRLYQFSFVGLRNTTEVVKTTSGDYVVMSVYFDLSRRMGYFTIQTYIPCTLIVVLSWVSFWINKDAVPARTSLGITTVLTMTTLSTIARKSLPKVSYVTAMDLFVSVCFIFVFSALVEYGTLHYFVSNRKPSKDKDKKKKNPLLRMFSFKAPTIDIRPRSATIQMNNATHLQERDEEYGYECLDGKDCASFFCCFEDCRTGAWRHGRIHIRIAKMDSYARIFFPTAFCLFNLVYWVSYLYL
T1 sequence (P28472 whole entry): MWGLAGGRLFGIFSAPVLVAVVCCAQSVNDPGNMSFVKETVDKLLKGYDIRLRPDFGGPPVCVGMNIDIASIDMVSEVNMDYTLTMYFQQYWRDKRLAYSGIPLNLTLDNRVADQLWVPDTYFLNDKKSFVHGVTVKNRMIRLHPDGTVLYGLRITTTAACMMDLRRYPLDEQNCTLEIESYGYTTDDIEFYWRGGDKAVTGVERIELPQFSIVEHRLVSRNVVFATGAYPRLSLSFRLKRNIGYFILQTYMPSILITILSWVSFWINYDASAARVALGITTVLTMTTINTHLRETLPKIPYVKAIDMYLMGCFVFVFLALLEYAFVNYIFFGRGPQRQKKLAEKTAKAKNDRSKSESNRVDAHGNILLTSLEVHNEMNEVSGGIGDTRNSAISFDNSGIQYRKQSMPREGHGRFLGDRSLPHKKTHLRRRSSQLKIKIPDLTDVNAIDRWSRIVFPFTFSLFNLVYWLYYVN
T1 sequence (P34903 whole entry): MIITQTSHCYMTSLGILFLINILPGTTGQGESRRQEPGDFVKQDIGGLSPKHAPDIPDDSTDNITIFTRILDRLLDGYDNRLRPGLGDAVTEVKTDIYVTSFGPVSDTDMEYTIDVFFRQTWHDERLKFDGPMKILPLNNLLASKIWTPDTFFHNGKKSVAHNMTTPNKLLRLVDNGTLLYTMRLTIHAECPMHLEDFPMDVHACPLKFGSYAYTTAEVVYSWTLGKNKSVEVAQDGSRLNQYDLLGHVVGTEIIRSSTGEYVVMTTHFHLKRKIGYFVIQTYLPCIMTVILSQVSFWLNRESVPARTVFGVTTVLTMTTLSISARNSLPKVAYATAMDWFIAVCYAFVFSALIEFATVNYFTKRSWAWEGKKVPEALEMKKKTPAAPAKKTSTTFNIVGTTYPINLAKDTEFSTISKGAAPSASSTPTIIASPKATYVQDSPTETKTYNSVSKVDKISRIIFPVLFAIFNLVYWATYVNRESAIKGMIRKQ
In words: Displacement of [3H]Ro 15-1788 from recombinant human GABAA alpha3 receptor plus beta-3-gamma-2 expressed in L(tk-) cells. It is filed as cell-based. The method, boiled down: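 Inhibition of [3H]Ro15-1788 binding to human recombinant GABAA receptors stably expressed in L(tk-) cells, alpha subunit combined with beta3 and gamma2. Six to eight test concentrations spaced in half-log units. Ki reported as geometric mean of n = 2-12.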
A general note: In a radioligand displacement assay an active substance lowers the binding of a labelled ligand.

For data set [2], the target named is T2, GABA-A receptor; alpha-2/beta-3/gamma-2 (Homo sapiens, UniProt P18507+P28472+P47869).
T2 sequence (P18507 whole entry): T1 sequence (P18507 whole entry)
T2 sequence (P28472 whole entry): T1 sequence (P28472 whole entry)
T2 sequence (P47869 whole entry): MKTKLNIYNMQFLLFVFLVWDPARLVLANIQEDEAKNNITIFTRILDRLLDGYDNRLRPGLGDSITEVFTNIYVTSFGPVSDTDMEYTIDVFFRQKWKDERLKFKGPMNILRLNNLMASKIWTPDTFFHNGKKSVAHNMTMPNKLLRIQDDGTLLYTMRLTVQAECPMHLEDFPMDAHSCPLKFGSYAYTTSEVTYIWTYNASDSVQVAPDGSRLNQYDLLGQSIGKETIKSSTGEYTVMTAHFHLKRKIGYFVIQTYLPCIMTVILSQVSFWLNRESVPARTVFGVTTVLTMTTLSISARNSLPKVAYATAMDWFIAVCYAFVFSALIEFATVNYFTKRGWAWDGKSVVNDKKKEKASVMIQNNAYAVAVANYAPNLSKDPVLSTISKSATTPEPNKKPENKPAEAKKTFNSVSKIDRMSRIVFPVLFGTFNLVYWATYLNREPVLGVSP
Description: Displacement of [3H] Ro15-1788 from recombinant human GABAA alpha2 receptor plus beta-3-gamma-2 expressed in L(tk-) cells. Type of data set: cell-based.

Data set [3] deals with GABA-A receptor; alpha-2/beta-3/gamma-2 (Homo sapiens) (UniProt P18507+P28472+P47869). In words: Efficacy against recombinant human GABAA alpha2 receptor plus beta3gamma2 expressed in L(tk-) cells by whole cell patch clamp method relative to chlordiazepoxide. Type of data set: functional, cell-based. Put shortly:
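Whole-cell patch clamp on L(tk-) cells stably expressing human alpha subunit plus beta3gamma2. GABA applied at an EC20-equivalent concentration. Modulation of that current measured across increasing test-compound concentrations. Efficacy is expressed relative to the maximal response to the full agonist chlordiazepoxide, set at 1.00.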
A general note: Patch clamp records ionic current or voltage across a cell membrane.

Data set [4] can be described thus: Half life in dog at 1 mg/kg, iv or 1 mg/kg, po. Type of data set: ADME, organism-based, Canis lupus familiaris. The conditions noted are these: in vivo. Put shortly: (§1)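 Pharmacokinetics in rat, dog or rhesus after 1 mg/kg iv and 1 mg/kg po dosing. Plasma clearance (mL/min/kg), half-life (h), volume of distribution (L/kg) and oral bioavailability (%) were derived.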

Data set [5] deals with GABA-A receptor; alpha-1/beta-3/gamma-2 (Homo sapiens) (UniProt P14867+P18507+P28472). Description: Efficacy against recombinant human GABAA alpha1 receptor plus beta3gamma2 expressed in L(tk-) cells by whole cell patch clamp method relative to chlordiazepoxide. Type of data set: functional, cell-based. The method, boiled down:
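Whole-cell patch clamp on L(tk-) cells stably expressing the receptor (alpha plus beta3gamma2). GABA applied at an EC20-equivalent concentration. Modulation of the current measured with increasing test concentrations. Efficacy expressed relative to the maximal chlordiazepoxide response (set at 1.00) or as a percentage.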

Data set [6] in a line: Oral bioavailability in rhesus at 1 mg/kg, iv or 1 mg/kg, po. It is filed as ADME, organism-based, Macaca mulatta. The note with it: rhesus monkey, in vivo. The method, boiled down:
as §1

For data set [7], the species on record is Rattus norvegicus. In words: Plasma concentration in rat. Type of data set: ADME, organism-based. The conditions noted are these: in vivo. The method, boiled down: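 Central benzodiazepine receptor occupancy in rat after oral dosing, measured by displacement of [3H]Ro15-1788 binding. Plasma concentration was measured at the dose giving 50% occupancy.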

Data set [8] concerns Rattus norvegicus. Description: Sedation in rat chain pulling assay upto 10 mg/kg, po. It is filed as functional, organism-based. Also noted: dose 10 mg/kg. The method, boiled down:
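Rat chain-pulling assay for sedation. Mean response rate recorded over a 60 min trial starting immediately after oral dosing up to 10 mg/kg. n = 11-12 per group. Significance versus vehicle at p < 0.01.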

Data set [9] in a line: Plasma clearance in rhesus at 1 mg/kg, iv or 1 mg/kg, po. Type of data set: ADME, organism-based, Macaca mulatta. The note with it: rhesus monkey. The method, boiled down: as §1
A short description of data set [10]: Plasma clearance in dog at 1 mg/kg, iv or 1 mg/kg, po. Type of data set: ADME, organism-based, Canis lupus familiaris. The method, boiled down:
as §1

pKi: −log10 of the molar value. Active and inactive are the calls of the source.

Consider `CC(C)(O)c1cnn2c(-c3ccc(F)c(-c4c(F)cccc4C#N)c3)cnc2n1`, for which the figures for the pKi in data set [1] and in data set [2] were 8.70 and 8.74, respectively. Further, the Efficacy in [3] was 0.38%; in data set [5] it was 3%. The half-life (in general, the time needed for the level to fall by half in the phase considered) in data set [4] was 6.5 h. For the same compound, the bioavailability (in general, the share of a dose that reaches the circulation, judged against a reference dose that is usually intravenous) in data set [6] amounted to 29%. This compound also returned a concentration in the data set filed under Rattus norvegicus [7] of 56 nM. Further, the outcome in the data set on Rattus norvegicus [8] was inactive. Besides, the clearance in data set [9] is 5.8 mL/min/kg; in data set [10], 4.6 mL/min/kg.
